Reference: PMC13080778 (The Journal of general physiology, 2026)
Where “and” joins values, the source holds several entries; their conditions need not be identical. Equal values may be shown once. Where a name gives a salt, the structure may show the parent alone. Marks after values point to notes of the source that are not given here.

Experiments:
[1] = target: CaV1.2 (Oryctolagus cuniculus, UniProt P15381); test: Whole-cell patch-clamp of ICa in HEK293T cells transfected with CaV1.2; type: cell-based, rabbit; settings: CaV1.2 WT
[2] = target: CaV1.4 (Homo sapiens, UniProt O60840); type: cell-based; settings: for IC50: inhibition of ICa, Hill fit
CaV1.4, sequence (O60840 whole entry): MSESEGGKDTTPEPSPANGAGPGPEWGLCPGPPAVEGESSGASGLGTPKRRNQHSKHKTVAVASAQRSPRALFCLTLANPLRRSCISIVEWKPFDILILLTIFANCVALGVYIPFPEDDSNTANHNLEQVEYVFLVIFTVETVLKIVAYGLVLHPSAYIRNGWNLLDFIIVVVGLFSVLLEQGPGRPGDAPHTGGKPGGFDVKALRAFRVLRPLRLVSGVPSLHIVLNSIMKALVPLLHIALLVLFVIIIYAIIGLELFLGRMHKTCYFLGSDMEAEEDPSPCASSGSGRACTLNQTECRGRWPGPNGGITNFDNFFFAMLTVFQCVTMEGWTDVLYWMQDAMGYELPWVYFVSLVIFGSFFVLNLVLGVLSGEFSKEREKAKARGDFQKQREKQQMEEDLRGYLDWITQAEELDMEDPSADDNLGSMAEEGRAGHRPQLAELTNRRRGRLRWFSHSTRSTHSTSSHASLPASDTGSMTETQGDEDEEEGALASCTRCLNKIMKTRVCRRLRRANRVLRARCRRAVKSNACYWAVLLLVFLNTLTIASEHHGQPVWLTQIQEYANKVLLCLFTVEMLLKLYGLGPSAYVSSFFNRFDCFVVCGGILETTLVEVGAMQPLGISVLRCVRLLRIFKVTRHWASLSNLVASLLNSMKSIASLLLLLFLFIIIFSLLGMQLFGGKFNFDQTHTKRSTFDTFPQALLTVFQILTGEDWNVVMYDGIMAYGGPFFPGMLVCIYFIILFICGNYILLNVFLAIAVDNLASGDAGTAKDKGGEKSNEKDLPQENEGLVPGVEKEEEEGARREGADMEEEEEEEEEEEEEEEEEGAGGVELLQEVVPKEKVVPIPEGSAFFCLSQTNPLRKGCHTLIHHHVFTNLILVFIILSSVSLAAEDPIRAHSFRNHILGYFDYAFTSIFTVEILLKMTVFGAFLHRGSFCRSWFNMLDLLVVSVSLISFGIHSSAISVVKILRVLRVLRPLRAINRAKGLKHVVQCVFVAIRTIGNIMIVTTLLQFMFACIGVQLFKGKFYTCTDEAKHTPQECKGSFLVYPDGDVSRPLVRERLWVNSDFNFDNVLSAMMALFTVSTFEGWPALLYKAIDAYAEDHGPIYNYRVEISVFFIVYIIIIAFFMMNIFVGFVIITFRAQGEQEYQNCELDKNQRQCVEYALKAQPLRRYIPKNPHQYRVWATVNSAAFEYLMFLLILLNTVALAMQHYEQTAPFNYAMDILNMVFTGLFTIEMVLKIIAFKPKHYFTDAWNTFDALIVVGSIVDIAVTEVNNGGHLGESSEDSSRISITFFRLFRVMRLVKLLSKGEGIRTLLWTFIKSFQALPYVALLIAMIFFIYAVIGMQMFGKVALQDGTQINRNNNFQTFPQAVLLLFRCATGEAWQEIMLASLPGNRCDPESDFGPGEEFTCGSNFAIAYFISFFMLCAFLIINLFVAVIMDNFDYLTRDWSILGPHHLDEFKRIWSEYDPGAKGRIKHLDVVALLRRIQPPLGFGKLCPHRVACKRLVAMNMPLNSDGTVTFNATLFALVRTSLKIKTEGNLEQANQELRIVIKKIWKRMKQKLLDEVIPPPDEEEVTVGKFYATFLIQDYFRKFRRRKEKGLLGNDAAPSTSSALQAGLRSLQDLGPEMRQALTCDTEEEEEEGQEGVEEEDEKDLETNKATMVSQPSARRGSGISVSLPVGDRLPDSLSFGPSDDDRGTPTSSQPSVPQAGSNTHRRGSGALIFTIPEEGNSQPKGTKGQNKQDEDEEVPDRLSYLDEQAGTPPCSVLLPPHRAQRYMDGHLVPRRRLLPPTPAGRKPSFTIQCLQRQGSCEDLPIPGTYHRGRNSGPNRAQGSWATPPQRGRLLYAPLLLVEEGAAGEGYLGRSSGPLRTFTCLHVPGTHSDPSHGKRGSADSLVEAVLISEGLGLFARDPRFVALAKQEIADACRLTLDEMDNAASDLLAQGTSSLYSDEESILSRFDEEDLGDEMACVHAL
CaV1.4, sequence (Q08289 whole entry partner): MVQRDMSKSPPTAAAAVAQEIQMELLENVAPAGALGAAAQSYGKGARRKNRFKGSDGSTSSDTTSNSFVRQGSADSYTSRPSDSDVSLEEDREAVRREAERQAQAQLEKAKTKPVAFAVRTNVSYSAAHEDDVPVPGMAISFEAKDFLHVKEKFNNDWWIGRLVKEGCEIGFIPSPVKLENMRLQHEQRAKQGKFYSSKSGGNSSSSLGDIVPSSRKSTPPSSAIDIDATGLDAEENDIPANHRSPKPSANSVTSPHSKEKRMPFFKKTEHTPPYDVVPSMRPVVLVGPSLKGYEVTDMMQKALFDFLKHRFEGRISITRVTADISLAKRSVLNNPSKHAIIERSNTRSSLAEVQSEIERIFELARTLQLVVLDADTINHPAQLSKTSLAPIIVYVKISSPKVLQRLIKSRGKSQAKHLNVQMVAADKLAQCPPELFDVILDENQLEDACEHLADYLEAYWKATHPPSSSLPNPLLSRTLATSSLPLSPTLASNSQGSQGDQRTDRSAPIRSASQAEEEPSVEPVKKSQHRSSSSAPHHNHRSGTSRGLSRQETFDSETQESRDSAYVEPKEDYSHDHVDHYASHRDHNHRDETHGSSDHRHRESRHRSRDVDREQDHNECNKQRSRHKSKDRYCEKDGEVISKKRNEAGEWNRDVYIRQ
CaV1.4, sequence (Q7Z3S7 20-991 partner limits assumed): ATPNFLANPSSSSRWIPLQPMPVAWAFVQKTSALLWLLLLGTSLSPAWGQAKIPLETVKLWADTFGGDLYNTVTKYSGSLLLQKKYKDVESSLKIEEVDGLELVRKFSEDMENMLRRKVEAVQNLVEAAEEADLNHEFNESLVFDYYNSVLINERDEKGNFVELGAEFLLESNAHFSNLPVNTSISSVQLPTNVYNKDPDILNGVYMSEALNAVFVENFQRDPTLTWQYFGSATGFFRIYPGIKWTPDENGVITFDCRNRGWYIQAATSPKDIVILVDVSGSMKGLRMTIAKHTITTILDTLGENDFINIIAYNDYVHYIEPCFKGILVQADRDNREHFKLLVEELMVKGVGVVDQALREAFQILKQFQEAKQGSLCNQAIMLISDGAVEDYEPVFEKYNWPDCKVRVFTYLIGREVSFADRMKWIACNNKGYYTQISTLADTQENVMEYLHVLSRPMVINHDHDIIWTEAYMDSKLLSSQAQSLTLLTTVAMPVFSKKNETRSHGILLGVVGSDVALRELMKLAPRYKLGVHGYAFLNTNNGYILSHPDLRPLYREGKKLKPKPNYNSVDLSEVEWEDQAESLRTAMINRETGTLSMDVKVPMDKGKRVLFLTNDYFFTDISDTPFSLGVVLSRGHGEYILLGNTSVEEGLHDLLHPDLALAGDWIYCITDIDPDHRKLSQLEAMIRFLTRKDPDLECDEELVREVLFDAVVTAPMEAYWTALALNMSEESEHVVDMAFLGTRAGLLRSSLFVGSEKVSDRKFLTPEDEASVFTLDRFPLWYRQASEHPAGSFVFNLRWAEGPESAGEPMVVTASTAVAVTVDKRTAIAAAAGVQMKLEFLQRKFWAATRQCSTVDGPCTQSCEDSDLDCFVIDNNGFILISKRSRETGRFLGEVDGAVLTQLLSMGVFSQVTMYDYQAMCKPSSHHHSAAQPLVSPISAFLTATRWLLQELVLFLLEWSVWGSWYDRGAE
CaV1.4, sequence (Q7Z3S7 992-1137 partner limits assumed): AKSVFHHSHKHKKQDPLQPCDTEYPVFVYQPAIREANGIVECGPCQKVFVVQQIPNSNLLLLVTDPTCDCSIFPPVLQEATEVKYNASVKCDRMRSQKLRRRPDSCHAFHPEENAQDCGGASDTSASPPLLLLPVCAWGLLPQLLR

[3] = target: CaV3.2 (Homo sapiens, UniProt O95180); test: Whole-cell patch-clamp of Ca2+ currents; type: cell-based
In short: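 HEK293T cells co-transfected (Fugene 6) with CaV3.2 plus β2x13, α2δ-4 and eGFP; whole-cell recordings at room temperature 36–72 h later, 4–8 MΩ pipettes, 50–70% series-resistance compensation, P/−4 leak subtraction. Compound perfused in external solution (vehicle ≤1% DMSO); 0.1 Hz currents, steady-state % inhibition vs vehicle fitted by inhibitor–response regression (0–100 constrained). Boltzmann fits of I–V give Gmax, Vh, k, Vrev.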

[4] = target: CaV1.4 M1426A (Homo sapiens, UniProt O60840, M1426A); test: Whole-cell patch-clamp of ICa in HEK293T cells, CaV1.4 M1426A mutant; type: cell-based
[5] = target: CaV1.4 T1007Y (Homo sapiens, UniProt O60840, T1007Y); test: Whole-cell patch-clamp of ICa in HEK293T cells, CaV1.4 T1007Y mutant; type: cell-based
CaV1.4 T1007Y, sequence (O60840 whole entry T1007Y): as the sequence (O60840 whole entry) above, with T1007Y counted along it
CaV1.4 T1007Y, sequence (Q08289 whole entry partner): as the sequence (Q08289 whole entry partner) above
CaV1.4 T1007Y, sequence (Q7Z3S7 20-991 partner limits assumed): as the sequence (Q7Z3S7 20-991 partner limits assumed) above
CaV1.4 T1007Y, sequence (Q7Z3S7 992-1137 partner limits assumed): as the sequence (Q7Z3S7 992-1137 partner limits assumed) above

[6] = target: CaV1.4 M1129A (Homo sapiens, UniProt O60840, M1129A); test: Whole-cell patch-clamp of ICa in HEK293T cells, CaV1.4 M1129A mutant; type: cell-based
[7] = target: CaV1.2 V1063M (Oryctolagus cuniculus, UniProt P15381, V1063M); test: Whole-cell patch-clamp of ICa in HEK293T cells, CaV1.2 V1063M mutant; type: cell-based, rabbit
[8] = system: CaV3 channels; settings: ref Xiang et al., 2011; cited from earlier work
[9] = target: CaV1.4 M1004A (Homo sapiens, UniProt O60840, M1004A); test: Whole-cell patch-clamp of ICa in HEK293T cells, CaV1.4 M1004A mutant; type: cell-based
[10] = system: three CaV3 subtypes; settings: ref Tringham et al., 2012; cited from earlier work
[11] = system: Cav1.4 ICa in mouse cones; settings: 5 μM, ref Davison et al., 2022; cited from earlier work
[12] = system: Cav1.2; settings: ref Wei et al., 2024; cited from earlier work
[13] = system: Cav1.4; settings: ref Koschak et al., 2003; cited from earlier work
[14] = CaV3.2, inhibition of ICa, Hill fit, mean ± SEM
[15] = CaV1.4, drug at 5 µM, Vhold −90 mV
[16] = CaV3.2, drug at 100 nM, mean ± SEM or median

Which results are given for `CC(C)(C)CCN1C[C@@H]2C(CNC(=O)c3cc(Cl)cc(Cl)c3)[C@@H]2C1` (stereo partly shown) [ML218, ML218 hydrochloride]?
IC50 [1]: ~37 µM and 37 µM; IC50 ([2]; CaV1.4 WT): 2.1 ± 0.51 µM; IC50 [3, 14]: 0.0237 ± 0.0025 µM; IC50 ([3]; CaV3.2 ICa): ~0.024 µM; IC50 [4]: 15 ± 2.9 µM; IC50 ([5]; CaV1.4 T1007Y): ~20 µM and 20 µM; IC50 [6]: 0.45 ± 0.16 µM; IC50 [7]: 120 ± 60 µM; IC50 [8]: < 0.5 µM; IC50 [9]: 310 ± 190 µM

For `CC(C)(C)NC(=O)CN1CCC(CNC(=O)c2cc(F)cc(Cl)c2)CC1` [Z944], which “affinity for CaV3 subtypes higher than for CaV2.2 and CaV1.2” value [10] is on record?
Its value is 70-100 times.

And the Gmax [2, 15]?
Its Gmax is 0.0845 ± 0.0387 nS/pF.

What about the Vh [2, 15] of the same compound?
Its Vh is -6.10 ± 1.54 mV.

What about the Vrev [2, 15] of the same compound?
The Vrev was 60.73 ± 4.72 mV.

What about the k [2, 15] of the same compound?
The k was 8.89 ± 0.50 mV.

And the “Hill Slope” value ([2]; CaV1.4 WT, dose-response fit)?
The value was 0.22 ± 0.04.

What about the IC50 ([2]; CaV1.4 WT) of the same compound?
The IC50 was 31.5 ± 21 µM.

And the “IC50 for Cav1.4 higher than that for Cav3.2” value ([2]; Cav1.4 versus Cav3.2)?
The value was ~ 100 fold.

What about the Vrev ([3]; CaV3.2, drug at 100 nM) of the same compound?
The Vrev was 42.96 ± 1.86 mV.

And the “inhibition of the peak ICa amplitude” value ([3]; CaV3.2, drug at 100 nM)?
Its value is ~ 40%.

What about the Gmax ([3]; CaV3.2, drug at 100 nM, Boltzmann fit of I-V, mean ± SEM or median) of the same compound?
The Gmax was 0.55 ± 0.13 nS/pF.

What about the Vh [3, 16] of the same compound?
The Vh was -33.47 ± 3.65 mV.

And the k [3, 16]?
Its k is 6.75^† mV.

And the “Hill Slope” value ([3]; CaV3.2, dose-response fit)?
Its value is 0.82 ± 0.10.

What about the IC50 [3, 14] of the same compound?
Its IC50 is 0.26 ± 0.04 µM.

What about the IC50 ([3]; CaV3.2 ICa) of the same compound?
The IC50 was about 0.265 µM.

What about the “effect on amplitude of Cav1.4 ICa” value [11] of the same compound?
Its value is “increased the amplitude”.

Which “higher potency compared to nifedipine” value [12] does the source give for `COC(=O)C1=C(C)NC(C)=C(C(=O)OC2CCCN(Cc3ccccc3)C2)C1c1cccc([N+](=O)[O-])c1` (stereo not shown) [benidipine] here?
Its value is 10 fold.

Which inhibition at 1 µM ([2]; HEK-293T, read-out: inhibition of ICa amplitude) does the source give for `COC(=O)C1=C(C)NC(C)=C(C(=O)OC(C)C)C1c1cccc2nonc12` (stereo not shown) [isradipine] here?
The inhibition at 1 µM was about 78%.

What about the inhibition at 1 µM ([5]; HEK-293T, read-out: inhibition of ICa) of the same compound?
Its inhibition at 1 µM is about 17%.

And the “increase in the extent of block on shifting Vhold from −90 mV to −50 mV” value [13]?
Its value is ~ 80%.
